Neddylation inh: inhibitors of cullin neddylation, primary screen, biochemical, TR-FRET, uHTS, NAE and Ubc12; NEDD8-conjugating enzyme Ubc12 (Homo sapiens) + NEDD8-activating enzyme E1 regulatory …; calls only at 25 µM; actives 0.58% (n = 360,000); AID 651699, 2012; in the data active means inhibition above about 36%
Target sequence (P61081 whole entry, looked up): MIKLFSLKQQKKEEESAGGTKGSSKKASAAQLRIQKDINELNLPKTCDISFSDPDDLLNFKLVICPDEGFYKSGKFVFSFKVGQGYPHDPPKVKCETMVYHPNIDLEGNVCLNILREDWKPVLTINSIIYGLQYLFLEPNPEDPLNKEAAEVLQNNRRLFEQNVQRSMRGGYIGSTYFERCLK
Target sequence (Q13564 whole entry, looked up): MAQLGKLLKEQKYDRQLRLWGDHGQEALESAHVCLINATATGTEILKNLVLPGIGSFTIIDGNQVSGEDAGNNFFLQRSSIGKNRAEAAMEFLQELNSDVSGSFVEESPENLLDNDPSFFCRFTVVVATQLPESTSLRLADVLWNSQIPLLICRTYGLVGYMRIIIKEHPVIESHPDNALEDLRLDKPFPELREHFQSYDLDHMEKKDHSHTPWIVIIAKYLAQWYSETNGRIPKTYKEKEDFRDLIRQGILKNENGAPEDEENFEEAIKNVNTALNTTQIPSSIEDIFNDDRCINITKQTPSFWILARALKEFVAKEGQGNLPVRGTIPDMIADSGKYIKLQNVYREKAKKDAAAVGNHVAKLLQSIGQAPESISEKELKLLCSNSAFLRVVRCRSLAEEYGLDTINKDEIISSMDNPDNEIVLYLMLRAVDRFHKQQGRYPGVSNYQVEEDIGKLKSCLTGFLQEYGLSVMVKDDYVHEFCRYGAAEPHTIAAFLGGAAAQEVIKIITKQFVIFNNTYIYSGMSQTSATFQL
UBC13 polyUb: UBC13 polyubiquitin chain formation inhibitors, primary screen, biochemical, TR-FRET, uHTS. actives 0.47% (n = 330,000). AID 485273, 2010. inhibition, % at 20 µM; in the data active means inhibition above about 45%, passing the limit was not always enough; inconclusive means no clear call, values can overlap the other calls
Apaf1 inhib: inhibitors of human Apaf-1 apoptosome, primary screen, biochemical, DEVD-Rh110 fluorescence, uHTS; Apoptotic protease-activating factor 1 (Homo sapiens), O14727; actives 0.71% (n = 330,000); reconstituted apoptosome caspase-3 activity; inhibition, % at 20 µM; active means inhibition of at least 40% at 20 µM;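 further: plate controls were DMSO wells for no effect and DEVD-CHO caspase inhibitor wells for full effect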
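Medium: Hepes buffer, pH 7.5 / System: biochemical Apaf-1 apoptosome reconstitution / Measured by: Rh110 fluorescence, excitation 480 nm, emission 540 nm / Times: compound with Apaf-1, dATP, procaspase-3 30 min, then 50 min reaction, room temperature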
RAD52 anneal inh: RAD52 DNA annealing inhibitors, primary screen, biochemical, FRET, single point, set 2; recombinant RAD52 DNA annealing, FRET fluorescence; inhibition, % at 18.7 µM; actives 0.46% (n = 360,000);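 active means every replicate showing at least 50% inhibition; inconclusive means mean inhibition at least 50% but not in every replicate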
RAD54 branch: inhibitors of human RAD54 branch migration, primary screen, biochemical, fluorescence, single point; DNA repair and recombination protein RAD54-like (Homo sapiens), Q92698; RAD54 Holliday junction branch migration, FAM/BHQ fluorescence; inhibition, % at 10.4 µM; actives 0.14% (n = 360,000); AID 602329, 2012;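 active means mean normalized replicate activity at least 40 and at least half of replicates scoring 40 or more; inconclusive means only one of the two criteria met; inactive means mean below 40 and under half of replicates reaching 40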;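 further: 0% = median of neutral control wells and 100% = median of positive control wells; inhibitors cause a drop in the FAM fluorescence signal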
FID counter: compounds displacing fluorescent DNA intercalator, primary screen, artefact control for HCV NS3 helicase inhibitor project, biochemical, FID fluorescence. DNA fluorescent intercalator displacement. inhibition, % at 7.9 µM. actives 0.17% (n = 290,000). AID 1845, 2009; in the data active means inhibition above about 37%;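 further: 0% = vehicle and 100% = reference compound; higher means more ethidium bromide displaced from hairpin DNA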
RAD52 DNA ctr: DNA-binding compounds via dye displacement, dose response, artefact control for RAD52 inhibitor project, biochemical, fluorescence polarization, cherry-pick; shares compounds with RAD52 anneal inh; Salmon sperm DNA/acridine orange FP displacement; AC50, µM; actives 8% (n = 1,000); AID 652128, 2013;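 active means fitted half-maximal concentration for signal loss at or below twice the highest dose tested, in every separate run, actives reach about 64 µM in these data; inconclusive means runs disagree, or flat partial signal loss, or poor fit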
Active calls of the source: *; i = inactive; ? = inconclusive; nt = no result shown; + = active, no number. Only some compounds are listed: those with a hit (about 1.6% of all), similar ones and a draw of the others.

SMILES	Neddylation inh	UBC13 polyUb	Apaf1 inhib	RAD52 anneal inh	RAD54 branch	FID counter	RAD52 DNA ctr
Cc1cc(N2CCN(C)CC2)nc2ccc(NC(=S)NCCC(C)C)cc12	i	14.8	23.8	61.1*	27.6	16.0	i
COc1ccc(OC)c2[nH]c(C(=O)N/N=C/c3ccccc3O)cc12	i	-3.5	10.7	-10.3	4.3	-13.9	nt
C#CCOCCOCCOCCNc1nc(N2CCN(C(=O)CCCCCCCCCCNC(=O)Cn3cc(C[C@@H](C)O)nn3)CC2)nc(N2CCN(C(=O)CCCCCCCCCCNC(=O)[C@H](CCCCN)n3cc(C[C@@H](C)CC)nn3)CC2)n1	i	122.3*	70.5*	nt	-1.8	nt	nt
COc1cccc(C(=O)Nc2sc3c(c2C(=O)O)CCCC3)c1	i	0.7	3.4	-1.2	7.7	-15.6	nt
Cc1sc2cc3c(c(C(=O)c4ccccc4)[n+]2c1C)-c1cccc2cccc-3c12	nt	nt	nt	102.8*	nt	20.2	61.1µM*
CCN1CCN(c2cc(C)c3cc(NC(=S)NCCCOC)ccc3n2)CC1	i	3.5	3.3	61.4*	21.2	1.9	i
O=C(CC(C(=O)O)c1cccc(Br)c1)c1ccc(Cl)cc1 (stereo not drawn)	i	1.3	0.4	107.8*	8.7	-22.9	i
CCCCNC(=O)c1cc2c(=O)n3cccc(C)c3nc2n(Cc2ccccc2)c1=N	nt	3.5	11.5	18.9	29.8	-4.8	nt
OC[C@@H]1CN(Cc2ccc3c(c2)OCO3)C[C@H](n2cnc3c(N4CCCC4)ncnc32)O1	i	nt	nt	86.0*	4.1	nt	i
COc1ccccc1CNC(=S)Nc1ccc2nc(N3CCN(C)CC3)cc(C)c2c1	i	25.5	2.3	77.1*	19.1	21.0	i
COc1ccc(-c2ccc3c(c2)[C@@H]2[C@@H](CCN2C(=O)Cc2ccccc2)[C@@H](CO)N3C)cc1	nt	nt	nt	nt	1.8	nt	nt
COc1ccc2c3c([nH]c2c1)[C@@H](CO)N(C(=O)c1ccccc1)CC31CN(C(=O)NC(C)C)C1	nt	nt	nt	1.8	nt	nt	nt
Fc1ccc2c(c1)Sc1ccc(Cl)cc1CC2N1CCN(CCC2OCCO2)CC1 (stereo not drawn)	i	15.7	18.3	81.2*	nt	nt	i
CCCCOc1ccc(C(O)(CCC)CCN2CCOCC2)cc1 (stereo not drawn)	i	3.4	2.9	nt	-4.9	5.2	nt
CN(Cc1nc2ccccc2c(=O)[nH]1)C(=O)c1ccc(S(=O)(=O)N(C)C)cc1	i	7.6	-4.0	nt	-3.8	-5.5	nt
CN(C)CCCNC(=O)C(=O)Nc1cc2c3c(c1)CC(=O)N3CCC2	i	1.4	-3.2	96.9*	-3.2	5.9	i
C[C@@H]1CCCCO[C@H](CN(C)C(=O)Nc2ccc(C(F)(F)F)cc2)[C@H](C)CN([C@@H](C)CO)C(=O)c2cc(NC(=O)c3ccncc3)ccc2O1	nt	nt	nt	-8.6	5.1	nt	nt
C/C=C/c1ccc(O)c(OC)c1	i	-8.8	9.9	15.3	0.9	nt	nt
Cc1ccc2c(=O)c(CN3CCCCCC3)c(C)[nH]c2c1C	i	0.9	2.4	44.0	-17.4	-6.6	i
COc1ccc(NC(=O)NNC(=O)c2cc(C3CC3)nc3ccccc23)c(OC)c1	i	-4.0	8.4	-3.7	3.9	-18.9	nt
Cc1cccc(CN2C(=O)c3ccccc3S(=O)(=O)c3ccc(C(=O)NCCCN4CCCC4)cc32)c1	i	14.5	21.2	51.4*	17.7	19.6	i
CCN(CC)CCNC(=O)CCc1c(C)nc2c(c(C)nn2-c2ccc(C)c(C)c2)c1C	nt	26.8	11.9	6.5	27.0	25.7	i
CCN1CCN(c2cc(C)c3cc(NC(=S)N4CCOCC4)ccc3n2)CC1	i	-0.8	-13.2	77.9*	nt	22.1	i
C[C@H]1CN([C@@H](C)CO)C(=O)c2cccc(NS(C)(=O)=O)c2O[C@H]1CN(C)C	nt	nt	nt	-7.5	0.7	nt	nt
COc1ccccc1NC(=O)N1C[C@@H]2[C@H](c3ccccc31)[C@@H](CO)N2CC1CCCC1	nt	nt	nt	7.6	4.1	nt	nt
SMILES	Neddylation inh	UBC13 polyUb	Apaf1 inhib	RAD52 anneal inh	RAD54 branch	FID counter	RAD52 DNA ctr
O=C(N/N=C/c1ccc(F)cc1)c1cc(-c2ccco2)nc2ccccc12	+	26.5	30.7	nt	1.9	-12.5	nt
Cc1nc(N=C(N)N)nc2ccccc12	i	-9.5	-5.3	61.5*	nt	3.3	i
COc1cccc(OCC(O)CN2CCC(CN3C(=O)c4cccc5cccc(c45)C3=O)CC2)c1 (stereo not drawn)	i	26.3	11.1	86.0*	nt	14.0	i
CN1CCN(C2CCN(c3ccc(Nc4nnc(Cl)c(Nc5ccccc5S(C)(=O)=O)n4)c(OC(CF)CF)c3)CC2)CC1	i	20.3	10.6	50.7*	1.6	nt	i
COc1ccc(N2CCc3c(C)nc4c(OC)cccc4c32)cc1	i	-0.5	-13.4	52.4*	nt	3.8	i
CC/C(=N/Nc1ccc(Cl)cc1)c1cnnc(SC)n1	i	2.3	15.3	nt	nt	0.1	nt
COc1ccc(OC)c(/C=C/C(=O)OCC(=O)NCc2ccccc2)c1	nt	6.4	8.4	9.2	nt	nt	nt
CC1=C(Nc2ccc(C(=O)O)cc2)C(=O)c2ccccc2C1=O	i	-64.8	17.7	4.5	-9.1	-1.7	nt
O=C1c2ccccc2C(=O)c2c(NCCCN(CCO)CCO)cccc21	i	-416.5	2.9	93.1*	nt	89.0*	4.26µM*
CN(C)CCCN(C(=O)c1ccco1)c1nc2ccc(Br)cc2s1	i	7.5	-10.0	57.1*	nt	15.0	i
CC(=O)OCCc1c2ccccc2c(CCCN(C)C)c2ccccc12	+	16.0	-2.3	69.3*	nt	nt	i
CCN(Cc1ccncc1)Cc1ccc(OC)cc1OC	i	-3.7	3.2	99.0*	-0.3	9.1	i
CC(C)n1cnc2c(NCc3ccccc3)cc(Cc3ccc(F)cc3)cc21	i	21.0	25.3	8.6	5.7	nt	nt
C[C@H]1CN([C@@H](C)CO)C(=O)c2cc(NS(=O)(=O)c3ccc(Cl)cc3)ccc2O[C@H]1CN(C)Cc1ccc(C(=O)Nc2ccccc2N)cc1	nt	nt	nt	2.4	-3.1	nt	nt
CC(C)=N/N=C(/c1ccc([N+](=O)[O-])cc1)C12CN3CN(CN(C3)C1)C2	i	-5.0	-10.0	95.2*	nt	-14.1	i
C[C@H](CO)N1C[C@H](C)[C@@H](CN(C)CC2CCCCC2)OCCCC[C@H](C)Oc2ccc(NC(=O)c3ccccc3)cc2C1=O	nt	nt	nt	-14.7	4.8	nt	nt
O=C(CC1CC1)N1CC2(C1)[C@H](c1ccccc1)[C@@H](CO)N2Cc1cccc(F)c1	nt	nt	nt	-9.2	nt	nt	nt
C[N+]1(CC(=O)NNc2c3ccccc3nc3ccccc23)CCOCC1	nt	-317.5	5.8	101.0*	nt	42.8*	9.04µM*

Screening results: PubChem, several laboratories
